# In PubChem BioAssay:
# Active and inactive are the calls of the source.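 How the source made its calls, unless noted: active means inhibition above 20% together with a positive visual image hit; inconclusive means visual image hit but inhibition not above 20%; inactive means no visual image hit.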
# Assays:
# [1] = inhibitors of TNFa-induced NFkB p65 translocation, primary screen, imaging, HUVEC, MLSMR starter and 10KST1 sets (AID 438); conditions: HUVEC TNFa-induced p65 nuclear translocation; cell count: measured here: nuclei count (cytotoxicity indicator), at 2.08 µM; inhibition: at 2 µM, stronger effect = higher value, 0% TNFa-plus-vehicle, 100% no-TNFa wells;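 further: compound added about 3h40 before a 20 min TNFalpha stimulation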;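 on inhibition: signal is the nuclear over cytoplasmic p65 intensity ratio per well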
# [2] = endothelial E-selectin expression blockers – imaging, HUVEC, immunofluorescence, MLSMR starter and 10KST1 sets, primary screen (AID 487;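 active means visually confirmed hit in the image check and inhibition above 20%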;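 on inhibition: signal is fraction of cell area covered by stained E-selectin grains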;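 on nuclei count: 100% = median nuclei count of all wells on the same plate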); conditions: HUVEC TNFalpha-induced E-selectin immunofluorescence imaging, at 2 µM; inhibition: stronger effect = higher value; nuclei count: measured here: cell number, toxicity
# [3] = Primary imaging screen for DUSP6 inhibitors that restore phospho-Erk in transfected HeLa cells, chemical complementation (AID 609;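 active means compounds giving at least 50% inhibition in the cell-based MKP-3 phosphatase rescue imaging test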;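 on inhibition: phospho-Erk level distribution per well compared with pooled transfected vehicle control wells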); conditions: HeLa MKP-3 transfected, phospho-Erk imaging KS statistic, at 10 µM, cells stimulated with TPA for 15 min
# [4] = molecular target: Dual specificity protein phosphatase 6 (Homo sapiens) (UniProt Q16828); assay: as above; conditions: HeLa MKP-3 transfected, phospho-Erk imaging KS statistic; at 10 µM; stronger effect = higher value; cells stimulated with TPA for 15 min
# [5] = molecular target: Voltage-gated potassium channel subunit beta-2 (Rattus norvegicus) (UniProt P62483); assay: inhibitors of rat Kvbeta2 reductase activity – biochemical, NADPH fluorescence, primary screen (AID 622;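 active means fluorescence slope higher than the sample average by over 3 SD, cut at about -0.22 in these data, passing the limit was not always enough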;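 further: slope of raw intensity against log time taken from 70 to 1610 s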); conditions: recombinant KvBeta, 4-cyanobenzaldehyde reduction, at 10 µM, stronger effect = higher value
# [6] = molecular target: Voltage-gated potassium channel subunit beta-2 (Rattus norvegicus) (UniProt P62483); assay: enhancers of rat Kvbeta2 NADPH turnover – biochemical, NADPH fluorescence, primary screen (AID 623;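 active means NADPH fluorescence slope more negative than the mean of all samples by about 3 SD, 99.7% confidence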;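 further: fluorescence intensity change per second fitted from 20 to 320 s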); conditions: Recombinant KvBeta, NADPH fluorescence decrease slope, 10 min; at 10 µM; stronger effect = lower value
# [7] = molecular target: Muscarinic acetylcholine receptor M4 (Homo sapiens) (UniProt P08173); assay: M4-linked GIRK flux change, two-sided – cell-based, HEK293 M4/GIRK, thallium flux, BTC-AM, M4 allosteric agonist project, primary screen (AID 625;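 active means fluorescence slope after compound addition differing from the mean of all tested samples at 99.7% confidence, mostly higher but some lower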;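 further: thallium influx through GIRK channels coupled to M4 in HEK293 cells with BTC-AM dye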); conditions: at 10 µM, actives lie on both sides
# In short: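 Material – HEK293 cells with M4 receptor and GIRK channels · Buffer or medium – pH 7.3 thallium assay buffer · Doses – one dose, 10 µM final · Timing – cells overnight at 37 °C, BTC-AM loading 1 h, reads 2 min total · Measured by – kinetic fluorescence with BTC-AM dye · Controls – carbachol and DMSO controls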
# [8] = inhibitors of larval lipid processing in zebrafish, primary screen, whole organism, PED6 fluorescence, gall bladder and intestine (AID 686;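 active means a full or partial loss of lipid-probe fluorescence in the fish gall bladder, intestine or both, judged by eye; inactive means no fluorescence loss, or compound toxic to the fish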;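 further: larvae 5 to 7 days old with five fish per well; signal comes from phospholipase A2 cleavage of quenched PED6 carried via bile; overnight exposure to compound and PED6 before scoring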); conditions: Zebrafish larvae PED6 lipid processing, fluorescence scoring; screened at 20 µM (by protocol)
# In short: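 system = live zebrafish larvae aged 5-7 days, whole organism | probe or stimulus = ingested quenched lipid PED6 at 100 nM | doses = 20 µM single dose | timing = overnight exposure | detection = fluorescence microscopy with visual scoring of gall bladder and intestine | read-out = visual per-well fluorescence inhibition score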
# [9] = loss of swimming-algae plug formation – whole organism, Chlamydomonas reinhardtii, WT vs cilia-less mutant, absorbance, 96-well, primary screen (AID 463189;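 active means inhibition at or above 50% relative to wild type and mutant plate controls; inactive means inhibition below 50%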;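 further: 0% = wild type cc124 cells in DMSO and 100% = ciliumless bld1 mutant cells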); conditions: Chlamydomonas reinhardtii gravitaxis, OD600 absorbance, 2 days; at 10 µM; stronger effect = higher value
# [10] = measured here: cell density z-score
# [11] = measured here: nuclear c-Myc green intensity z-score
# [12] = measured here: nuclear pErk red intensity z-score, stronger effect = higher value
# Dual specificity protein phosphatase 6 (Homo sapiens), sequence (Q16828 whole entry, looked up): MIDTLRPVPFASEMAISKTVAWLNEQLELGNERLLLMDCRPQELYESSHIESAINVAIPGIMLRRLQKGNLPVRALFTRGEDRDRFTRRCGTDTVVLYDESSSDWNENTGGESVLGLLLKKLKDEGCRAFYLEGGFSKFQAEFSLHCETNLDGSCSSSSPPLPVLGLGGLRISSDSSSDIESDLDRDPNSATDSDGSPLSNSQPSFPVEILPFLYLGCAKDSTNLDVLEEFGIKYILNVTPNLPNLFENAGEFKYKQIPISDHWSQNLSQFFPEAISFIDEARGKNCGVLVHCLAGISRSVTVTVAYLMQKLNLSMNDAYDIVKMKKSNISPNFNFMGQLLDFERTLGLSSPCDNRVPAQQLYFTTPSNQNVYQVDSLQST
# Muscarinic acetylcholine receptor M4 (Homo sapiens), sequence (P08173 whole entry, looked up): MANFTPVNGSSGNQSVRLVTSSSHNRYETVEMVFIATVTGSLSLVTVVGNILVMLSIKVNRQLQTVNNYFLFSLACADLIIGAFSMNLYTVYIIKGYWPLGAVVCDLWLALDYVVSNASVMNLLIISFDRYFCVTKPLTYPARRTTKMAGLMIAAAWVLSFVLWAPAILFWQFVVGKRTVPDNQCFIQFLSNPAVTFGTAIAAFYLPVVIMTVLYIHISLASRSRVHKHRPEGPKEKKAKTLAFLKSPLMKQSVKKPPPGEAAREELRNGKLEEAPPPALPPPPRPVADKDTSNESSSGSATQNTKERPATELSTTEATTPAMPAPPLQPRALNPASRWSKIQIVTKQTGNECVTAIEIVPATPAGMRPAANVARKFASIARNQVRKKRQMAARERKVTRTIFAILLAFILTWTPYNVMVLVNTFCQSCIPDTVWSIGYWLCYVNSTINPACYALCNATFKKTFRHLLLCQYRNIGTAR
# Voltage-gated potassium channel subunit beta-2 (Rattus norvegicus), sequence (P62483 whole entry, looked up): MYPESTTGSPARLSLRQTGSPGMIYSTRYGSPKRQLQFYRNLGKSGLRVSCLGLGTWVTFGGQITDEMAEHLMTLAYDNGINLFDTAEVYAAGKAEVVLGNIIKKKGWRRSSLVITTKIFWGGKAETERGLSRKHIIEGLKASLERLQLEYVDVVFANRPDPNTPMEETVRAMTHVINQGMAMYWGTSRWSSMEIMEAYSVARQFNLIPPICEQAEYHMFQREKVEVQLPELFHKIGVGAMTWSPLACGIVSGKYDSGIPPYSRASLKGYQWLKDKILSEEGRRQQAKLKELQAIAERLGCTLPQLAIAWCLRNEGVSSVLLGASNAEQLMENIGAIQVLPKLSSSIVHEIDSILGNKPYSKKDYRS
Compound,cell count [1],inhibition [1],inhibition [2],nuclei count [2] [%],"z-score [3, 10]","z-score [3, 11]","z-score [3, 12]",inhibition [4],fluorescence slope [5],NADPH fluorescence slope [6],fluorescence slope [7],outcome [8],inhibition [9]
CN1CCc2c(C#N)c(N3CCCCC3)nc(N3CCOCC3)c2C1,534,-9.2% (inactive),-129% (inactive),127,0.848,-1.39,0.568,-0.584% (inactive),-0.418 (inactive),-5.8e-05 (inactive),0.00417 (inactive),inactive,4.52% (inactive)
Cc1cc(=O)oc2c(CN3CCCCC3)c(O)c(Cl)cc12,703,-7.3% (inactive),-40.4% (inactive),146,0.085,0.889,-2.46,7.83% (inactive),-0.0387 (inactive),-0.000132 (inactive),0.0046 (inactive),inactive,15.8% (inactive)
COCCNc1nc2c(c(=O)n(C)c(=O)n2C)n1Cc1cccc(C(F)(F)F)c1,698,3% (inactive),-94.2% (inactive),95.8,0.711,-1.37,-0.346,7.93% (inactive),-0.559 (inactive),-8e-05 (inactive),0.00743 (inactive),inactive,36.2% (inactive)
CC(NC(=O)CSc1nnc(COc2ccccc2)o1)c1ccccc1 (stereo unspecified),397,1.7% (inactive),-35.2% (inactive),134,-0.868,0.275,1.84,-6.86% (inactive),-0.453 (inactive),-0.000143 (inactive),0.00476 (inactive),inactive,5.02% (inactive)
COC(=O)CC(=O)Cc1nc(N)nc(Nc2ccc(C)c(C)c2)n1,628,1.8% (inactive),-16.8% (inactive),133,0.15,0.484,0.858,-0.233% (inactive),-0.442 (inactive),-3e-05 (inactive),0.00526 (inactive),inactive,1.81% (inactive)
CCc1cc(=O)oc2cc(C)c(CN3CCCCC3)c(O)c12,612,-9.1% (inactive),31% (inactive),182,-0.916,-0.125,1.01,-8.95% (inactive),-0.464 (inactive),-6.3e-05 (inactive),0.00459 (inactive),inactive,4.62% (inactive)
O=C(NCCCN1CCOCC1)C1(c2ccccc2)CCOCC1,610,-2% (inactive),14.3% (inactive),91.3,-0.279,1.09,-0.449,-3.95% (inactive),-0.501 (inactive),-2.1e-05 (inactive),0.0058 (inactive),inactive,19.5% (inactive)
COCCCNC(=O)c1c(N)n(/N=C/c2ccccn2)c2nc3ccccc3nc12,736,7.3% (inactive),5.4% (inactive),148,0.26,1.28,1.17,-1.12% (inactive),-0.424 (inactive),-5.6e-05 (inactive),0.00553 (inactive),inactive,82.5% (active)
COc1cccc(C(=O)OC2CCCN(C)C2)c1 (stereo unspecified),524,1.2% (inactive),-39.2% (inactive),141,0.452,1.21,0.0712,9.42% (inactive),-0.457 (inactive),-8.4e-05 (inactive),0.00427 (inactive),inactive,0.435% (inactive)
C=CCn1c(=N)c(C(=O)OCC)cc2c(=O)n3cccc(C)c3nc21,614,5.3% (inactive),-125% (inactive),149,-2.08,1.41,1.9,-9.66% (inactive),-0.114 (inactive),-2e-05 (inactive),0.00285 (inactive),inactive,159% (active)
CC1(C)Cc2c(C#N)c(N3CCN(C(=O)c4ccco4)CC3)nc(-c3ccco3)c2CS1,639,-0.1% (inactive),-82.6% (inactive),138,-1.4,-0.121,-2.48,-4.27% (inactive),-0.464 (inactive),-6.6e-05 (inactive),0.00584 (inactive),inactive,3.99% (inactive)
CCSc1nnc(NC(NC(=O)c2ccco2)(C(F)(F)F)C(F)(F)F)s1,608,-7.3% (inactive),-13.8% (inactive),91.9,-1.05,-0.75,-0.312,-7.67% (inactive),-0.483 (inactive),-3.9e-05 (inactive),0.00455 (inactive),inactive,-9.53% (inactive)
Cc1cc(=O)oc(C)c1C(=O)Nc1ccc2nsnc2c1,517,-2% (inactive),3.2% (inactive),164,0.355,0.546,0.697,5.95% (inactive),-0.278 (inactive),-2.8e-05 (inactive),0.00564 (inactive),inactive,-6.75% (inactive)
CCOc1ccc(NC(=O)c2nn(C)cc2Br)cc1,647,2.4% (inactive),-41% (inactive),157,0.327,0.393,-0.814,-4.27% (inactive),-0.489 (inactive),-6.1e-05 (inactive),0.00579 (inactive),inactive,4.55% (inactive)
COc1cccc(OC)c1C(=O)Nc1nc2ccc(S(C)(=O)=O)cc2s1,388,-2.4% (inactive),-8.7% (inactive),109,0.854,0.658,-1.02,6.04% (inactive),-0.409 (inactive),-1e-05 (inactive),0.00408 (inactive),inactive,19.4% (inactive)
CC(C)Cc1nc(N2CCN(C(=O)Cc3ccccc3)CC2)c(C#N)c2c1COC(C)(C)C2,601,-8.9% (inactive),-80.2% (inactive),153,-0.132,-0.0812,-0.136,9.07% (inactive),-0.453 (inactive),-0.000102 (inactive),0.00471 (inactive),inactive,13.3% (inactive)
CCCCC(CCC(=O)Nc1ccc(C(=O)OC)cc1)C(=O)O (stereo unspecified),405,-4.7% (inactive),-189% (inactive),152,0.378,-1.21,-0.623,14% (inactive),-0.439 (inactive),-0.000105 (inactive),0.00484 (inactive),inactive,25.1% (inactive)
CC(C)C(=O)N1CCN(c2nc(-c3ccccc3)c3c(c2C#N)CC(C)(C)OC3)CC1,607,-3.4% (inactive),-9.6% (inactive),163,0.152,0.868,-0.257,-2.29% (inactive),-0.366 (inactive),-2.4e-05 (inactive),0.00797 (inactive),inactive,26.8% (inactive)
COc1ccc(-n2ncc3c(N4CCC(C(N)=O)CC4)ncnc32)cc1,602,-18.6% (inactive),-114% (inactive),159,0.0865,1.24,-0.312,13.4% (inactive),-0.385 (inactive),-6.8e-05 (inactive),0.00675 (inactive),inactive,-0.327% (inactive)
COC(=O)c1cc(Br)c(=O)n(Cc2ccco2)c1,518,-0.8% (inactive),34.7% (inactive),159,-0.341,0.91,-1.02,1.9e-07% (inactive),-0.411 (inactive),-3.2e-05 (inactive),0.00519 (inactive),inactive,-6.69% (inactive)
Oc1oc(-c2ccco2)nc1C=Nc1cccc(Cl)c1,562,5.6% (inactive),-19% (inactive),131,-0.184,-1.01,0.105,-12.6% (inactive),-0.449 (inactive),-0.000133 (inactive),0.00392 (inactive),inactive,-1.6% (inactive)
COc1ccc(/C(O)=C2\C(=O)C(=O)N(c3cc(C)on3)C2c2ccccc2OC)cc1C (stereo unspecified),556,-11.7% (inactive),9.9% (inactive),118,-1.41,-1.49,-1.43,-8.27% (inactive),-0.473 (inactive),-2.1e-05 (inactive),0.00597 (inactive),inactive,-0.426% (inactive)
COC(=O)CSc1nc2c(c(=O)n(C)c(=O)n2C)n1CCC(C)C,599,-7% (inactive),-120% (inactive),130,-2.77,3.03,-2.44,3.42% (inactive),-0.394 (inactive),6.8e-06 (inactive),0.00549 (inactive),inactive,-12.3% (inactive)
CSc1nc(N)nc(SCC(=O)C23CC4CC(CC(C4)C2)C3)c1C#N,491,2.8% (inactive),-70.2% (inactive),94.4,-0.797,0.314,-0.79,15.9% (inactive),-0.334 (inactive),-1.7e-05 (inactive),0.00876 (inactive),inactive,35.9% (inactive)
COc1cccc(C2CC(c3ccccc3Cl)n3nc(N)nc3N2)c1 (stereo unspecified),399,-1.4% (inactive),-136% (inactive),131,0.0849,1.44,-0.355,24.4% (inactive),-0.464 (inactive),-7.1e-05 (inactive),0.00588 (inactive),inactive,29.4% (inactive)
COc1ccc(CSc2nnc3n(C)c(=O)c4c5c(sc4n23)CCCC5)cc1,563,-1.3% (inactive),-140% (inactive),184,0.888,-0.948,-1.27,17.8% (inactive),-0.41 (inactive),-1.6e-05 (inactive),0.00522 (inactive),inactive,1.97% (inactive)
Cc1cccc(NC(=O)c2c(C)cc(=O)oc2C)n1,522,-1.7% (inactive),26.4% (inactive),170,0.944,0.403,-0.669,7.93% (inactive),-0.374 (inactive),-3.7e-05 (inactive),0.00509 (inactive),inactive,-9.96% (inactive)
